# Data from ChEMBL document CHEMBL3259712, “New 5-unsubstituted dihydropyridines with improved CaV1.3 selectivity as potential neuroprotective agents against ischemic injury” (J Med Chem, 2014).
# Legend:
# Format in all cases: functional
# SH-SY5Y [1] = experiment: Neuroprotective activity against rotenone-oligomycin A-induced oxidative stress in human SH-SY5Y cells assessed as protection at 0.3 uM co-incubated rot/oligo for 24 hrs by MTT assay relative to control
# SH-SY5Y [2] = experiment: Neuroprotective activity against rotenone-oligomycin A-induced oxidative stress in human SH-SY5Y cells assessed as protection incubated with rot/oligo for 8 hrs followed by treated with compound at 0.3 uM for 16 hrs by MTT assay relative to control
# SH-SY5Y [3] = experiment: Neuroprotective activity against rotenone-oligomycin A-induced oxidative stress in human SH-SY5Y cells assessed as survival incubated with rot/oligo for 8 hrs followed by treated with compound at 0.3 uM for 16 hrs by MTT assay (Rvb =70.6 +/- 1.8%); conditions: read-out: Survival
# In short: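 SH-SY5Y cells cultured 24 h, then exposed to rotenone/oligomycin A (30/10 μM) for 8 h at 37 °C. Stressor removed; compound in 1% FBS medium added for 16 h. DMSO-only control. MTT reduction (5 mg/mL, 2 h, 37 °C; OD 540 nm). Survival relative to untreated basal; mean ± SEM of five to seven cultures in triplicate.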
# SH-SY5Y [4] = experiment: Neuroprotective activity against rotenone-oligomycin A-induced oxidative stress in human SH-SY5Y cells assessed as survival at 0.3 uM co-incubated rot/oligo for 24 hrs by MTT assay (Rvb =65.6 +/- 1.3%); conditions: read-out: Survival
smiles,measurement,setting,value
COc1ccc2[nH]cc(CCNC(C)=O)c2c1 [MELATONIN],Activity,SH-SY5Y [1],44.7%
same,Activity,SH-SY5Y [2],58.3%
same,viability at 0.3 µM,SH-SY5Y [3],87.8%
same,viability at 0.3 µM,SH-SY5Y [4],82.5%
